Assay results collected from several papers.
Each line is one published result; the experiments were not run side by side.
BTK: Tyrosine-protein kinase BTK (BTK, Homo sapiens, UniProt Q06187)

With `CC#CC(=O)N1CCC[C@H]1c1nc(-c2ccc(C(=O)Nc3ccccn3)cc2)c2c(N)nccn12` the inhibition was 100% (BTK; enzyme activity, inhibitor; 1 µM).
`COc1ccc2oc(-c3ccc4nc(N)oc4c3)c/c(=N\c3ccccc3NC(=O)CCN)c2c1` has a remaining signal of 99% (Tyrosine-protein kinase BTK (BTK, Homo sapiens, UniProt Q06187, R28H); cell-free assay; 1 µM).
`Cc1nc(Nc2ncc(C(=O)Nc3c(C)cccc3Cl)s2)cc(N2CC[C@H](N)C2)n1` gave an inhibition of 65% (BTK; enzyme activity, inhibitor, mobility shift; 1 nM).
With `C=CC(=O)Nc1cccc(Oc2nc(Nc3ccc(N4CCN(C)CC4)cc3)nc3ccoc23)c1` the kinact/KI was 219000 M⁻¹ s⁻¹ (Tyrosine-protein kinase BTK, non-phosphorylated (BTK, Homo sapiens, UniProt Q06187); cell-free assay, TR-FRET).
For `CCCCC(=O)Nc1ccc(-c2ccc3ncn(CCC)c(=O)c3c2)cn1`, the remaining binding was 89% (BTK; binding, competition with immobilised ligand; 0.5 µM).
With `C#Cc1cnc(Nc2ccnc(CO)c2)nc1Nc1ccccc1S(C)(=O)=NC#N` (stereo not shown) the remaining signal was 41% (BTK; cell-free assay; 1 µM).
With `C1=C/COCc2cc(ccc2OCCN2CCCC2)Nc2nccc(n2)-c2cccc(c2)COC/1` the remaining signal was 100% (BTK; cell-free assay; 0.1 µM).
For `CO[C@@H]1[C@H](N(C)C(=O)c2ccccc2)C[C@H]2O[C@]1(C)n1c3ccccc3c3c4c(c5c6ccccc6n2c5c31)C(=O)NC4`, the inhibition was 0% (BTK; enzyme activity, inhibitor; 1 µM).
`Cc1nc(Nc2ncc(C(=O)Nc3c(C)cccc3Cl)s2)cc(N2CCC(O)CC2)n1` gave an inhibition of 77% (BTK; enzyme activity, inhibitor, mobility shift; 1 nM).
`COc1ccc2[nH]c3c4[nH]c5ccc(OC)cc5c4c4c(c3c2c1)C(=O)NC4=O` has a remaining binding of 74% (BTK; binding, competition with immobilised ligand; 1 µM).
`N#Cc1ccc(NC(=O)Nc2ccccc2)cc1` gave a remaining binding of 89% (BTK; cell-free assay, competition with immobilised ligand; 25 µM).
`CN1CCN(C(=O)c2ccc(NC(=O)Nc3ccc(N(C)c4ccnc(Nc5ccc(CS(C)(=O)=O)cc5)n4)cc3)cc2)CC1` has a remaining binding of 50% (BTK; binding, competition with immobilised ligand; 1 µM).
The inhibition of `[2H]c1cc(C)c(NC(=O)c2cnc(Nc3cc(N4CC[C@@H](O)C4)nc(C)n3)s2)c(Cl)c1` is reported as 73% (BTK; enzyme activity, inhibitor, mobility shift; 1 nM).
